Activity calls are given as the source filed them. The calls are words filed in the database; no cut-off is given here.
Tests used:
Assay type in all cases: functional, cell-based
[1] = (§1) Cytotoxicity against human COLO320DM cells after 48 hrs by MTT assay; details: COLO 320DM
Outline: (§2)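 Jurkat and Colo 320DM grown in RPMI 1640 with 10% FBS and 1% ampicillin; A549 in 90% DMEM with 10% FBS. Cells seeded at line-dependent densities, held 24 h compound-free, then exposed 48 h to six 2-fold dilutions (top […]). MTT (10 mg/ml PBS solution) added for 4 h at 37 °C; DMSO-solubilized formazan read at 570 nm. Three runs in triplicate.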

COLO 320DM [2] = assay: as §1; outline: as §2
A549 [3] = assay: Cytotoxicity against human A549 cells at 500 uM after 48 hrs by MTT assay
MG-63 [4] = assay: Cytotoxicity against human MG63 cells at 500 uM after 48 hrs by MTT assay
Jurkat [5] = assay: Cytotoxicity against human Jurkat cells at 500 uM after 48 hrs by MTT assay
NCI-H23 [6] = assay: Cytotoxicity against human NCI-H23 cells at 500 uM after 48 hrs by MTT assay
A549 [7] = assay: Cytotoxicity against human A549 cells at 200 uM after 48 hrs by MTT assay
NCI-H23 [8] = assay: Cytotoxicity against human NCI-H23 cells after 48 hrs by MTT assay; details: for IC50: NCI-H23, 48 h
Outline: (§3)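 Cells seeded at densities suited to their growth and incubated 24 h compound-free. They were then treated 48 h with six 2-fold serial dilutions, top […]. Viability was measured by MTT (added from a 10 mg/ml PBS solution; 4 h, 37 °C), followed by centrifugation, DMSO dissolution and A570. Run thrice in triplicate; mean ± SD, n = 3.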

COLO 320DM [9] = assay: Cytotoxicity against human COLO320DM cells at 200 uM after 48 hrs by MTT assay
Jurkat [10] = assay: Cytotoxicity against human Jurkat cells at 200 uM after 48 hrs by MTT assay
[11] = (§4) Cytotoxicity against human MG63 cells after 48 hrs by MTT assay; details: MG-63, 48 h; outline: as §3
MG-63 [12] = assay: as §4; outline: as §3
Jurkat [13] = assay: Cytotoxicity against human Jurkat cells after 48 hrs by MTT assay
Outline: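 Cells seeded at line-dependent densities, held 24 h compound-free, then exposed 48 h to six 2-fold dilutions (top […]). MTT (10 mg/ml PBS solution) added for 4 h at 37 °C; DMSO-solubilized formazan read at 570 nm. Three runs in triplicate.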

A549 [14] = assay: Cytotoxicity against human A549 cells after 48 hrs by MTT assay; details: for IC50: A549, 48 h; outline: as §2
COLO 320DM [15] = assay: Cytotoxicity against human COLO320DM cells at 500 uM after 48 hrs by MTT assay
Jurkat [16] = assay: Cytotoxicity against human Jurkat cells at 100 uM after 48 hrs by MTT assay
MG-63 [17] = assay: Cytotoxicity against human MG63 cells at 250 uM after 48 hrs by MTT assay
NCI-H23 [18] = assay: Cytotoxicity against human NCI-H23 cells at 250 uM after 48 hrs by MTT assay

| Compound | IC50 [1] | inhibition (COLO 320DM [2]) | inhibition (NCI-H23 [8]) | IC50 (NCI-H23 [8]) | IC50 [11] | inhibition (MG-63 [12]) | IC50 (Jurkat [13]) | inhibition (Jurkat [13]) | inhibition (A549 [14]) | IC50 (A549 [14]) | other results |
| --- | --- | --- | --- | --- | --- | --- | --- | --- | --- | --- | --- |
| CCOP(=O)(OCC)C(Nc1ccccc1)c1ccc(F)cc1 (stereo unspecified) | 160 µM | Dose-dependent effect |  |  |  |  |  |  |  |  | inhibition (A549 [3]): inactive; inhibition (MG-63 [4]): inactive; inhibition (Jurkat [5]): inactive; inhibition (NCI-H23 [6]): inactive |
| CCOP(=O)(OCC)C(Nc1ccccc1)c1ccc(OC)cc1 (stereo unspecified) |  |  | Dose-dependent effect | 53.8 µM | 106 µM | Dose-dependent effect |  |  |  |  | inhibition (A549 [7]): inactive; inhibition (COLO 320DM [9]): inactive; inhibition (Jurkat [10]): inactive |
| CCOP(=O)(OCC)C(Nc1c(C)cccc1C)c1ccc2c(c1)OCO2 (stereo unspecified) | 105 µM | Dose-dependent effect | Dose-dependent effect | 248 µM | 114 µM | Dose-dependent effect | > 500 µM | Dose-dependent effect | Dose-dependent effect | > 500 µM |  |
| CCOP(=O)(OCC)C(Nc1ccccc1)c1ccc(OC)c(O)c1 (stereo unspecified) | 47.9 µM | Dose-dependent effect | Dose-dependent effect | 39.7 µM | 37.5 µM | Dose-dependent effect | 57 µM | Dose-dependent effect | Dose-dependent effect | 62.4 µM |  |
| CCCCOP(=O)(OCCCC)C(Nc1cccc(Cl)c1)c1ccc2c(c1)OCO2 (stereo unspecified) | 93 µM | Dose-dependent effect | Dose-dependent effect | 77.2 µM | 108 µM | Dose-dependent effect | > 500 µM | Dose-dependent effect | Dose-dependent effect | 263 µM |  |
| CCCCOP(=O)(OCCCC)C(Nc1ccccc1C)c1ccc2c(c1)OCO2 (stereo unspecified) |  |  |  |  |  |  | > 500 µM | Dose-dependent effect |  |  | inhibition (A549 [3]): inactive; inhibition (MG-63 [4]): inactive; inhibition (COLO 320DM [15]): inactive; inhibition (NCI-H23 [6]): inactive |
| CCCCOP(=O)(OCCCC)C(N[C@@H](C)c1ccccc1)c1ccc2c(c1)OCO2 (stereo partly specified) |  |  |  |  |  |  |  |  |  |  | inhibition (A549 [3]): inactive; inhibition (MG-63 [4]): inactive; inhibition (Jurkat [5]): inactive; inhibition (COLO 320DM [15]): inactive; inhibition (NCI-H23 [6]): inactive |
| COc1cccc2c1C(=O)c1c(O)c3c(c(O)c1C2=O)C[C@@](O)(C(=O)CO)C[C@@H]3O[C@H]1C[C@H](N)[C@H](O)[C@H](C)O1 [DOXORUBICIN] |  |  |  |  | 3.17 µM | Dose-dependent effect |  |  | Dose-dependent effect | 4 µM |  |
| CC/C(=C(\c1ccccc1)c1ccc(OCCN(C)C)cc1)c1ccccc1 |  |  |  |  |  |  |  | Dose-dependent effect |  |  |  |
| O=P(Oc1ccccc1)(Oc1ccccc1)C(Nc1cccc(F)c1)c1ccc2c(c1)OCO2 (stereo unspecified) |  |  | Dose-dependent effect | 48.2 µM |  |  | 490 µM | Dose-dependent effect |  |  | inhibition (A549 [3]): inactive; inhibition (MG-63 [4]): inactive; inhibition (COLO 320DM [15]): inactive |
| CCOP(=O)(OCC)C(Nc1ccccc1)c1ccc([N+](=O)[O-])cc1 (stereo unspecified) | 42.1 µM | Dose-dependent effect | Dose-dependent effect | 37.4 µM | 31.9 µM | Dose-dependent effect |  |  | Dose-dependent effect | 57.5 µM | inhibition (Jurkat [16]): inactive |
| O=c1[nH]cc(F)c(=O)[nH]1 [FLUOROURACIL] | 2 µM | Dose-dependent effect |  |  |  |  |  |  |  |  |  |
| CCOP(=O)(OCC)C(Nc1ccccc1O)c1ccc2c(c1)OCO2 (stereo unspecified) | 79.4 µM | Dose-dependent effect | Dose-dependent effect | 190 µM | 115 µM | Dose-dependent effect | > 500 µM | Dose-dependent effect | Dose-dependent effect | 278 µM |  |
| CCOP(=O)(OCC)C(Nc1ccccc1)c1ccc2c(c1)OCO2 (stereo unspecified) | 92 µM | Dose-dependent effect | Dose-dependent effect | 65.8 µM | 68.8 µM | Dose-dependent effect | > 500 µM | Dose-dependent effect | Dose-dependent effect | 134 µM |  |
| CCCCOP(=O)(OCCCC)C(N[C@H](C)c1ccccc1)c1ccc2c(c1)OCO2 (stereo partly specified) | 15.8 µM | Dose-dependent effect | Dose-dependent effect | 28.6 µM | 13.6 µM | Dose-dependent effect | 4 µM | Dose-dependent effect | Dose-dependent effect | 43.4 µM |  |
| CCOP(=O)(OCC)C(Nc1ccccc1)c1ccc(OC)c(OC)c1 (stereo unspecified) | 36.4 µM | Dose-dependent effect | Dose-dependent effect | 39.5 µM | 34 µM | Dose-dependent effect |  |  | Dose-dependent effect | 74.1 µM | inhibition (Jurkat [16]): inactive |
| CCCCOP(=O)(OCCCC)C(Nc1ccc2c(c1)OCO2)c1ccc2c(c1)OCO2 (stereo unspecified) | 66.5 µM | Dose-dependent effect |  |  |  |  | 80 µM | Dose-dependent effect | Dose-dependent effect | 192 µM | inhibition (MG-63 [17]): inactive; inhibition (NCI-H23 [18]): inactive |
| CO[C@@]12[C@H](COC(N)=O)C3=C(C(=O)C(C)=C(N)C3=O)N1C[C@@H]1N[C@@H]12 [MITOMYCIN] |  |  | Dose-dependent effect | 2 µM |  |  |  |  |  |  |  |
| CCCCOP(=O)(OCCCC)C(Nc1cccc(F)c1)c1ccc2c(c1)OCO2 (stereo unspecified) | 80.3 µM | Dose-dependent effect | Dose-dependent effect | 95.8 µM | 122 µM | Dose-dependent effect | > 500 µM | Dose-dependent effect | Dose-dependent effect | 364 µM |  |

From ChEMBL document CHEMBL3108680, “Diversity-oriented synthesis of α-aminophosphonates: a new class of potential anticancer agents” (Eur J Med Chem, 2013)
